FXIIa inh 1536: inhibitors of human coagulation factor XIIa; P00748; purified FXIIa, Boc-QGR-AMC fluorogenic substrate, 2 h; inhibition, % at 5 µM; 0.3% of 220,000 active; in the data active = inhibition above about 40%;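 also: 0% = enzyme with no compound and 100% = blank without enzyme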
Biofilm kill mix: mixture kills Candida albicans biofilm cells | 0.02% of 120,000 active | AID 1242 | inhibition, % at 7.6 µM | C. albicans biofilm persisters + clotrimazole, fluorescence viability; primary screen in compound mixtures of four per well;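 also: compounds exposed to preformed 24 h biofilms for 48 h; 0% = untreated biofilm control and 100% = clotrimazole plus chlorhexidine kill blank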
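Assay system: C. albicans biofilms / Medium: RPMI/MOPS medium, pH 7.0 / Schedule: biofilm formation 24 h, compound exposure 48 h, 37 °C / Measured by: Alamar Blue fluorescence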
Thrombin inh: blocks human thrombin protease activity. P00734. AID 1046. inhibition, % at 5 µM. 0.26% of 220,000 active. alpha-thrombin, Boc-VPR-AMC fluorogenic substrate cleavage;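 active = inhibition at or above 40%; inactive = inhibition below 40%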;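 also: 0% = enzyme with no compound and 100% = wells without enzyme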
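Material: human alpha-thrombin protein; Also added: Boc-VPR-AMC substrate, 15 µM final; Timing: enzyme reaction carried out at room temperature; Signal: fluorescence, ex 355 nm, em 460 nm; Measure: % inhibition of thrombin; Controls: enzyme without compound as high, wells lacking enzyme as low.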
hK5 inh: kallikrein 5 (human) inhibition; recombinant hK5, fluorogenic AMC substrate cleavage; inhibition, % at 5 µM; 0.59% of 210,000 active;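 active = inhibition of 40% or more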;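 also: 0% = enzyme controls without compound and 100% = no-enzyme blanks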
Furin inhibitor: blocks human furin protease activity. purified furin, fluorogenic substrate cleavage. inhibition, % at 20 µM or 30 µM. 0.061% of 220,000 active. AID 463115; in the data active = inhibition above about 25%
Target sequence (P09958 108-714 limits assumed): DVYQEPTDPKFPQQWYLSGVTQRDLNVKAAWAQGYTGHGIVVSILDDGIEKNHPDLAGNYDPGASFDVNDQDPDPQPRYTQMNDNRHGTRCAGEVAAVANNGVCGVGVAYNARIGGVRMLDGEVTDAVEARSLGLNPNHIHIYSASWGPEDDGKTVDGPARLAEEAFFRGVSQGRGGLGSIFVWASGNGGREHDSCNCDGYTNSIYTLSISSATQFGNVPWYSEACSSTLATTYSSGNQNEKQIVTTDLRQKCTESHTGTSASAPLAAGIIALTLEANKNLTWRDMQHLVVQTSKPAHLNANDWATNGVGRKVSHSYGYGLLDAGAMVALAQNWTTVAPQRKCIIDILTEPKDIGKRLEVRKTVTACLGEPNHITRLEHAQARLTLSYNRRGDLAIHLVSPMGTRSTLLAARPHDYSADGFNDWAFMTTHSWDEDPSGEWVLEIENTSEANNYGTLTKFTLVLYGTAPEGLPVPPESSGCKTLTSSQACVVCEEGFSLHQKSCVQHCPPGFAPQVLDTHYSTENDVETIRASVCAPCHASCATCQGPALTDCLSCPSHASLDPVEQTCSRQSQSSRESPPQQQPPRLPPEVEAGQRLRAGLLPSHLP
FXIa inh: factor XIa (human) inhibition. P03951. purified FXIa, Boc-Glu-Ala-Arg-AMC fluorogenic substrate. inhibition, % at 5 µM. 0.14% of 220,000 active. AID 798;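 active = inhibition of at least 40%; inactive = inhibition below 40%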;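 also: fluorescence of freed AMC excited at 355 nm; 0% = enzyme without compound and 100% = no enzyme blank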
Starred values were filed as active, the others as inactive; / = no result shown. Hits are enriched below; roughly 1.1% of the tested compounds scored in any of these assays.

SMILES	FXIIa inh 1536	Biofilm kill mix	Thrombin inh	hK5 inh	Furin inhibitor	FXIa inh
O=C(NCCCN1CCN(CCCNC(=O)c2cc([N+](=O)[O-])ccc2Cl)CC1)c1cc([N+](=O)[O-])ccc1Cl	5	7	19	43*	-16	2
CC(C)(C)NC(=O)NCC1CCCC1NC(=O)NC(C)(C)C (centres undefined)	9	4	9	7	-12	6
Cc1ccc(NCCCCO)cc1C	7	1	-7	-3	-16	-1
Cc1c(NC(=O)c2ccc(Cl)c(S(=O)(=O)N3CCOCC3)c2)c(=O)n(-c2ccccc2)n1C	-3	/	-3	-15	30*	-9
CCOC(=O)c1sc2ncn(/N=C/c3ccc(O)cc3)c(=O)c2c1C	26	5	25	27	-5	49*
FC(F)(F)c1cccc(Cc2noc(CN3CCCC(CN4CCCC4)C3)n2)c1 (centres undefined)	7	17	-12	-2	-6	-3
N#Cc1ccsc1NC(=O)CCc1ccccc1	6	5	-3	-1	-30	-2
O=C(Nc1ccccc1N1CCOCC1)c1ccc2nc[nH]c2c1	12	13	56*	14	-18	5
O=C(NCc1ccco1)C1CC(c2ccccc2O)=NO1 (centres undefined)	2	2	-5	-4	7	-7
CSCCC(NC(=O)c1cccc(C)c1)C(=O)OCC(=O)NC(=O)c1cccn1C (centres undefined)	10	10	48*	6	-18	3
COc1ccc(CCCc2n[nH]c(=S)o2)cc1C	13	22	-1	6	-26	2
CCC(C)NCCOc1cc(C)cc(C)c1C (centres undefined)	/	15	56*	31	-10	35
CCOC(=O)CC1C(=O)NCCN1C1CCCC1 (centres undefined)	7	19	-6	0	-7	-6
NNC(=O)c1n[nH]c(=O)c2ccccc12	4	43	-7	-3	-19	-4
CCOc1cc(S(=O)(=O)NCc2cccnc2)c(C)cc1C	5	7	-4	8	-23	-1
O=C(Nc1ccccc1N1CCN(c2ccccc2)CC1)c1ccccc1	1	15	1	-5	-18	-2
CCCc1nnc(SCC(=O)N2CCCC2)n1CC1CCCO1 (centres undefined)	4	/	0	-9	-29	-3
O=C(O)C1CCN(c2ccc(Cl)nn2)CC1	9	23	55*	1	-36	-2
O=C(N/N=C(\CC(=O)c1cccs1)C(F)(F)F)c1ccncc1	24	1	8	61*	-8	37
COc1ccc(C(=O)NC(=S)Nc2cccc(Cl)c2N2CCOCC2)cc1[N+](=O)[O-]	15	/	2	42*	-9	8
O=C(OCc1ccccc1)/C(=C/c1cccc2ccccc12)NC(=O)c1ccccc1	18	8	14	47*	2	18
Cc1ccc(S(=O)(=O)CCN2C=CC(C(F)(F)F)=NCC2)cc1	41*	6	4	34	13	21
CCOc1ccc(NC(=O)c2ccc(CNc3c(N4CCCC4)c(=O)c3=O)cc2)cc1	21	5	41*	7	1	11
CC(C)CNC(=O)Nc1ccc(F)c(Cl)c1	30	8	26	14	-8	52*
O=C(Cn1nc(C(=O)O)c2ccccc2c1=O)NC12CC3CC(CC(C3)C1)C2	1	10	-8	-5	-25	-4
SMILES	FXIIa inh 1536	Biofilm kill mix	Thrombin inh	hK5 inh	Furin inhibitor	FXIa inh
C/C(=N\OC(=O)NC(C)C)c1sc(-c2ccc(Cl)cc2)nc1C	13	/	19	58*	-7	8
Cc1ccc(-c2nc(CN(Cc3c(C)nn(C)c3C)C(C)C)c(C)o2)o1	3	17	-16	-3	-16	-6
O=C(c1cccc(Cl)c1)N1CCN(Cc2ccccc2F)CC1	3	/	23	94*	-43	-3
Cc1ccc(-n2nc(C)c(/C=N/n3c(C)n[nH]c3=S)c2Cl)cc1	17	7	12	22	-13	11
Cc1cc(=O)oc2cc(OCC(=O)Nc3nnc(CC(C)C)s3)ccc12	4	/	-6	12	-29	-4
Cc1ccc(CNC(C)(C)CO)cc1	2	14	-5	-9	-9	3
S=C(NCCc1ccccc1)NCCc1ccccc1	24	-2	-2	-9	-5	26
COCCn1c(N)c(C(=S)NC(=O)c2cccs2)c(=O)[nH]c1=O	35	5	1	90*	9	18
O=C(CNC(=S)N(Cc1ccccc1)Cc1ccccc1F)NCCc1ccccc1	41*	4	9	18	2	11
CC(Sc1nnc(-c2ccco2)o1)C(=O)NCCC1=CCCCC1 (centres undefined)	21	3	/	47*	4	28
CSc1ccc(NC(=O)Nc2ccc(C(=O)NCC(=O)O)cc2)cc1	2	20	-8	64*	1	-2
CN(C)C(=O)CSC1c2ccccc2C(=O)N1c1ccccc1 (centres undefined)	11	/	7	78*	-18	3
Cc1ccsc1/C=N\NC(=O)c1ccc2c(c1)OCO2	11	/	1	-38	15	1
CCOC(=O)Cc1csc(NC(=O)COc2cc(C)cc(C)c2)n1	2	13	-13	-9	-20	-4
COc1ccccc1-n1c(SCC(=O)OC(C)C)nc2cccnc21	7	19	-7	-5	5	-4
C#CCOc1nc(Nc2cccc([N+](=O)[O-])c2)nc(OCC#C)n1	41*	8	5	22	-11	5
CNC(=O)COC(=O)c1ccc(Cl)c(S(N)(=O)=O)c1	26	4	13	49*	0	21
O=C(NNS(=O)(=O)c1ccccc1Cl)c1nn(-c2ccc(F)cc2)ccc1=O	0	23	-6	9	-18	2
Cc1ccc(C)c2[nH]c(=O)c(CN(Cc3nnnn3C3CCCCC3)CC3CCCO3)cc12 (centres undefined)	41*	/	-8	-10	-5	6
O=C(CCC(=O)N/N=C/c1ccc(Br)s1)NCc1ccccc1	44*	7	29	20	-3	10
COC(=O)c1ccc(NC(=O)CSC2=NCCN2)cc1	5	16	-14	-23	-17	-1
COc1cc(OC)cc(-c2n[nH]c(=S)n2-c2ccc3c(c2)OCCO3)c1	/	18	41*	16	-13	35
Cc1ccc(C)c(Cn2c(CO)nc3ccccc32)c1	-6	/	17	41*	-27	7
CCOC(=O)Cn1c(=NC(=O)CC)sc2c(C)cc(C)cc21	6	25	-12	2	-3	3
